The values below come from ChEMBL document CHEMBL4616611, “Synthesis and biological evaluation of FICZ analogues as agonists of aryl hydrocarbon receptor” (Bioorg Med Chem Lett, 2020).

Activity calls are given as the source filed them. The calls are words filed in the database; no cut-off is given here.

For series [1], the target named is T1, CYP1A1 (Homo sapiens, UniProt P35869).
T1 sequence (P35869 whole entry): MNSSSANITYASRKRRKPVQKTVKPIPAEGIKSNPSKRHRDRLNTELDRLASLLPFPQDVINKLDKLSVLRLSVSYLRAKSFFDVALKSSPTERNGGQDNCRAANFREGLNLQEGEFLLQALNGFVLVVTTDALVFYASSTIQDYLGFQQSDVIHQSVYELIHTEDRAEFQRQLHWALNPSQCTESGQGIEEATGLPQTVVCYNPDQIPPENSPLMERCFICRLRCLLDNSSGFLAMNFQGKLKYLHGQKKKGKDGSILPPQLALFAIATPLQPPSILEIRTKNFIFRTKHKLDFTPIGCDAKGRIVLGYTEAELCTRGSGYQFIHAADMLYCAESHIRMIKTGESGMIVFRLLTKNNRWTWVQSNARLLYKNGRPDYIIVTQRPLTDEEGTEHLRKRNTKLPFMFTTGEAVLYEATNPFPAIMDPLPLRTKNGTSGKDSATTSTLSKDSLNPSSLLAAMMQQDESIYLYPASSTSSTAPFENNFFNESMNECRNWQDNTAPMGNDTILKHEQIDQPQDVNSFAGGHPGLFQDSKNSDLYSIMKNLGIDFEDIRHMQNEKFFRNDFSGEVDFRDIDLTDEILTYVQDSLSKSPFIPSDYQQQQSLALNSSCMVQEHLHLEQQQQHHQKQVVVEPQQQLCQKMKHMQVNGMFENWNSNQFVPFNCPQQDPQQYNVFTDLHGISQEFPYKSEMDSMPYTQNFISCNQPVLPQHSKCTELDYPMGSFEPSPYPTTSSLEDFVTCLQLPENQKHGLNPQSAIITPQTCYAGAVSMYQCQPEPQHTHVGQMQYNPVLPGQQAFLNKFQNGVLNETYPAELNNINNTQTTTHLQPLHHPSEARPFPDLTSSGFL
Briefly: Agonist activity at AhR in human HepG2 cells assessed as induction of CYP1A1 activity at 80 nM using 7-ethoxyresorufin as substrate after 24 hrs by ethoxyresorufin-O-deethylase assay relative to DMSO. In kind it is cell-based. The settings on record: probe 7-ethoxyresorufin, read-out: FC. A digest of the protocol:
(§1)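 EROD read-out of CYP1A1 activity in HepG cells treated for 24 h with compound or vehicle (DMSO) at 0.13 nM, 3.2 nM and 80 nM. Activity is reported as fold induction over the DMSO-treated cells.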

For series [2], the target named is T2, Aryl hydrocarbon receptor (Homo sapiens, UniProt P35869).
T2 sequence (P35869 whole entry): T1 sequence (P35869 whole entry)
Briefly: Agonist activity at AhR in human HepG2 cells assessed as increase in CYP1A1 protein expression at 300 nM after 24 hrs by Western blot analysis. The class given is cell-based. Conditions: hepg2, 24 h, 0.3 µM. A digest of the protocol: (§2)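 HepG2 cells were exposed to a dose series for 24 h. CYP1A1 protein levels were then assessed by Western blotting.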

The target of series [3] is T1, CYP1A1. Kind of series: Agonist activity at AhR in human HepG2 cells assessed as induction of CYP1A1 activity at 0.13 nM using 7-ethoxyresorufin as substrate after 24 hrs by ethoxyresorufin-O-deethylase assay relative to DMSO. The settings on record: probe 7-ethoxyresorufin, read-out: FC. The class given is cell-based. A digest of the protocol:
as §1

For series [4], the target named is T1, CYP1A1. Briefly: Agonist activity at AhR in human HepG2 cells assessed as induction of CYP1A1 activity at 3.2 nM using 7-ethoxyresorufin as substrate after 24 hrs by ethoxyresorufin-O-deethylase assay relative to DMSO. In kind it is cell-based. Conditions: probe 7-ethoxyresorufin, read-out: FC. A digest of the protocol:
as §1

The target of series [5] is T2, Aryl hydrocarbon receptor. Kind of series: Agonist activity at AhR in human HepG2 cells assessed as induction of CYP1A1 expression after 24 hrs by ethoxyresorufin-O-deethylase assay. In kind it is cell-based. Conditions: for Activity: human, hepg2, 24 h. A digest of the protocol:
(§3)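 Full dose-response in the EROD assay. HepG2 cells were treated for 24 h across a concentration series, with FICZ as the reference agonist. CYP1A1 induction was read out and EC50 values were derived from the curves.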

In series [6] the target is T2, Aryl hydrocarbon receptor. Kind of series: Potency index, ratio of FICZ EC50 to test compound EC50 for agonist activity at AhR in human HepG2 cells assessed as increase in CYP1A1 expression after 24 hrs by ethoxyresorufin-O-deethylase assay. In kind it is cell-based. The settings on record: hepg2, 24 h.
Series [7] addresses T2, Aryl hydrocarbon receptor. Kind of series: Agonist activity at AhR in human HepG2 cells assessed as increase in CYP1A1 protein expression after 24 hrs by Western blot analysis. The class given is cell-based. Conditions: hepg2, 24 h. A digest of the protocol:
as §2

Series [8] addresses T2, Aryl hydrocarbon receptor. Kind of series: Agonist activity at AhR in human HepG2 cells assessed as increase in CYP1A1 protein expression at 3 to 10 nM after 24 hrs by Western blot analysis. Conditions: hepg2, 24 h. The class given is cell-based. A digest of the protocol: as §2
(In general: Immunoblotting shows a protein as a band on a membrane.)

Series [9] addresses T2, Aryl hydrocarbon receptor. Kind of series: Agonist activity at AhR in human HepG2 cells assessed as induction of CYP1A1 expression at <30 pM after 24 hrs by ethoxyresorufin-O-deethylase assay. In kind it is cell-based. The settings on record: hepg2, 24 h. A digest of the protocol: as §3
The test system of series [10] is HepG2. Briefly: Effect on AhR mRNA expression in human HepG2 cells assessed as 100 nM after 6 hrs by q-RT-PCR analysis. The class given is functional, cell-based. A digest of the protocol:
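HepG2 cells were treated at 100 nM for 6 h. AhR and CYP1A1 mRNA levels were then quantified by qRT-PCR, normalized to GAPDH.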

Series [11] addresses T1, CYP1A1. Briefly: Agonist activity at AhR in human HepG2 cells assessed as induction of CYP1A1 activity at 3.2 nM using 7-ethoxyresorufin as substrate after 24 hrs by ethoxyresorufin-O-deethylase assay relative to 3-phenylbenzo[f]chromen-1-one. In kind it is cell-based. The settings on record: probe 7-ethoxyresorufin, read-out: FC.
In series [12] the target is T1, CYP1A1. Briefly: Agonist activity at AhR in human HepG2 cells assessed as induction of CYP1A1 activity at 0.13 nM using 7-ethoxyresorufin as substrate after 24 hrs by ethoxyresorufin-O-deethylase assay relative to 3-phenylbenzo[f]chromen-1-one. In kind it is cell-based. Conditions: probe 7-ethoxyresorufin, read-out: FC.

`O=c1cc(-c2ccccc2)oc2ccc3ccccc3c12` [BETA-NAPHTHOFLAVONE]: the fold induction at 24 h, 0.08 µM in [1] was 11.2. In addition, the outcome in series [2] was Active. In addition, the fold induction at 24 h, 0.00013 µM in series [3] amounted to 0.8. Also, the fold induction at 24 h, 0.0032 µM in series [4] came to 1.1.
For `OCc1c2c(cc3c4ccccc4n(CC4CC4)c13)[nH]c1ccccc12`, the fold induction at 24 h, 0.08 µM in series [1] was 2.6. For the same compound, in series [3], the fold induction at 24 h, 0.00013 µM is 0.3. The fold induction at 24 h, 0.0032 µM in series [4] is 0.5.
For `CCCn1c2ccccc2c2c(C=O)c3c(cc21)c1ccccc1n3C`, in [1], the fold induction at 24 h, 0.08 µM came out at 8.9. Also, the fold induction at 24 h, 0.00013 µM in series [3] was 1.3. Further, in [4], the fold induction at 24 h, 0.0032 µM was determined as 1.9.
For the compound `Cn1c2ccccc2c2cc3[nH]c4ccccc4c3c(CO)c21`, the fold induction at 24 h, 0.08 µM in series [1] was determined as 62.6. Besides, in [3], the fold induction at 24 h, 0.00013 µM is 5.3. Moreover, the fold induction at 24 h, 0.0032 µM in series [4] came to 26.7.
For `Cn1c2ccccc2c2cc3[nH]c4ccccc4c3c(C=O)c21`, the EC50 in series [5] stood at 0.26 nM. The Activity entry in series [5] is on record as “Dose-dependent effect”; in [7], “Dose-dependent effect”; in [8], “Active”; in series [9] it was “Active”. Moreover, the “Ratio EC50” value in series [6] was 8. In series [1], the fold induction at 24 h, 0.08 µM stood at 82.4. Besides, the fold induction at 24 h, 0.00013 µM in series [3] turned out to be 27.3. The fold induction at 24 h, 0.0032 µM in series [4] amounted to 88.9. Besides, the outcome in series [10] was inactive.
For the compound `CCn1c2ccccc2c2c(C=O)c3c(cc21)c1ccccc1n3C`, the fold induction at 24 h, 0.08 µM in series [1] was 25.1. Also, in [3], the fold induction at 24 h, 0.00013 µM was 1.4. The fold induction at 24 h, 0.0032 µM in [4] is 4.5.
For the compound `OCc1c2[nH]c3ccccc3c2cc2[nH]c3ccccc3c12`, the fold induction at 24 h, 0.0032 µM in [11] was 12; in [4], 13.4. Moreover, the results for the fold induction at 24 h, 0.00013 µM in series [12] and in series [3] were 5 and 3.8, respectively. Also, the fold induction at 24 h, 0.08 µM in [1] stood at 59.2.
Take `Cn1c2ccccc2c2cc3c(c(C=O)c21)c1ccccc1n3Cc1ccccc1`: the fold induction at 24 h, 0.08 µM in series [1] stood at 27.5. Also, in series [3], the fold induction at 24 h, 0.00013 µM is 1. The fold induction at 24 h, 0.0032 µM in series [4] was 4.2.
For `OCc1c2c(cc3c4ccccc4n(Cc4ccccc4)c13)[nH]c1ccccc12`, the fold induction at 24 h, 0.08 µM in [1] stood at 3.6. Also, in series [3], the fold induction at 24 h, 0.00013 µM came to 0.4. For the same compound, in [4], the fold induction at 24 h, 0.0032 µM was determined as 0.7.
As to `CCn1c2ccccc2c2cc3[nH]c4ccccc4c3c(CO)c21`, in [1], the fold induction at 24 h, 0.08 µM was determined as 31.8. The fold induction at 24 h, 0.00013 µM in [3] amounted to 1.4. Also, the fold induction at 24 h, 0.0032 µM in [4] stood at 3.5.
As to `O=Cc1c2[nH]c3ccccc3c2cc2[nH]c3ccccc3c12`, the Activity entry in series [5] is listed as “Dose-dependent effect”.
As to `CCCn1c2ccccc2c2cc3[nH]c4ccccc4c3c(CO)c21`, in series [1], the fold induction at 24 h, 0.08 µM is 3.4. Besides, in series [3], the fold induction at 24 h, 0.00013 µM came out at 0.4. In addition, the fold induction at 24 h, 0.0032 µM in series [4] was 0.5.
For `Cn1c2ccccc2c2c(C=O)c3c(cc21)c1ccccc1n3C` the same measures were 39.4, 1.6 and 3.4.

The term EC50 denotes the concentration needed to bring the measured effect to its halfway point.
